ChEMBL document CHEMBL1806473, “Structure-based optimization of click-based histone deacetylase inhibitors” (Eur J Med Chem, 2011)

What was measured:
[1] = test system: HL-60(TB); experiment: Cytotoxicity against human HL-60(TB) cells; assay type: cell-based
[2] = test system: UO-31; experiment: Cytotoxicity against human UO31 cells; assay type: cell-based
Method in brief: (§1)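 Screened by NCI in its in vitro disease-oriented human tumour cell line panel. Compounds tested at five concentrations (100, 10, 1.0, 0.1 and 0.01 μM). Growth read by sulforhodamine B (SRB) signal. GI50 is the concentration reducing growth of treated cells to half that of control cells during the drug incubation.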

[3] = test system: NCI-H460; experiment: Cytotoxicity against human NCI-H460 cells; assay type: cell-based
[4] = test system: NCI-H23; experiment: Antiproliferative activity against human NCI-H23 cells by SRB assay; assay type: functional
Method in brief: (§2)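 Tested in the NCI in vitro human tumor cell line screen, run by the National Cancer Institute. Each compound was given at five concentrations (100, 10, 1.0, 0.1 and 0.01 μM). GI50 is the drug concentration that reduces growth of treated cells to half that of control cells during drug incubation, judged from the SRB signal.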

[5] = test system: A549; experiment: Cytotoxicity against human A549 cells; assay type: cell-based
Method in brief: (§3)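 Tested in the NCI in vitro disease-oriented human tumour cell line screen, with screening performed by NCI. Growth was read by SRB signal over the drug incubation period at five concentrations: 100, 10, 1.0, 0.1 and 0.01 μM. GI50 is the concentration that reduces growth of treated cells to half that of control cells.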

[6] = test system: MDA-MB-231; experiment: Cytotoxicity against human MDA-MB-231 cells; assay type: functional; method in brief: as §3
[7] = test system: SW-620; experiment: Cytotoxicity against human SW620 cells; assay type: cell-based; method in brief: as §1
[8] = test system: CAKI-1; experiment: Antiproliferative activity against human Caki1 cells by SRB assay; assay type: functional; method in brief: as §2
[9] = test system: SF-539; experiment: Cytotoxicity against human SF539 cells; assay type: cell-based; method in brief: as §3
[10] = test system: M14; experiment: Antiproliferative activity against human M14 cells by SRB assay; assay type: functional; method in brief: as §2
[11] = test system: TK-10; experiment: Antiproliferative activity against human TK10 cells by SRB assay; assay type: functional
Method in brief: (§4)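 Cell growth was tested in the NIH in vitro disease-oriented human tumor cell line screen, which NCI ran for these compounds. Compounds were tested at five concentrations (100, 10, 1.0, 0.1 and 0.01 μM), and growth was read by SRB signal. GI50 is the drug concentration that reduces growth of treated cells to half that of control cells during drug incubation.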

[12] = Antiproliferative activity against human Hs 578T cells by SRB assay; assay type: functional; method in brief: as §2
[13] = test system: SNB-75; experiment: Cytotoxicity against human SNB75 cells; assay type: cell-based; method in brief: as §1
[14] = test system: BT-549; experiment: Cytotoxicity against human BT549 cells; assay type: cell-based
[15] = test system: EKVX; experiment: Cytotoxicity against human EKVX cells; assay type: cell-based; method in brief: as §3
[16] = test system: MOLT-4; experiment: Cytotoxicity against human MOLT4 cells; assay type: cell-based
[17] = test system: NCI-H460; experiment: Antiproliferative activity against human NCI-H460 cells by SRB assay; assay type: functional; method in brief: as §2
[18] = test system: OVCAR-4; experiment: Antiproliferative activity against human OVCAR4 cells by SRB assay; assay type: functional; method in brief: as §2
[19] = test system: NCI-H522; experiment: Cytotoxicity against human NCI-H522 cells; assay type: cell-based; method in brief: as §3
[20] = test system: NCI-H322M; experiment: Antiproliferative activity against human NCI-H322M cells by SRB assay; assay type: functional; method in brief: as §2
[21] = test system: RXF 393; experiment: Antiproliferative activity against human RXF393 cells by SRB assay; assay type: functional; method in brief: as §2
[22] = test system: SK-MEL-2; experiment: Cytotoxicity against human SK-MEL-2 cells; assay type: cell-based; method in brief: as §3
[23] = test system: SK-OV-3; experiment: Antiproliferative activity against human SKOV3 cells by SRB assay; assay type: functional; method in brief: as §2
[24] = test system: PC-3; experiment: Antiproliferative activity against human PC3 cells by SRB assay; assay type: functional; method in brief: as §2
[25] = test system: T47D; experiment: Cytotoxicity against human T47D cells; assay type: cell-based; method in brief: as §1
[26] = test system: SF-539; experiment: Antiproliferative activity against human SF539 cells by SRB assay; assay type: functional; method in brief: as §2
[27] = test system: NCI-H322M; experiment: Cytotoxicity against human NCI-H322M cells; assay type: cell-based
[28] = test system: CAKI-1; experiment: Cytotoxicity against human Caki1 cells; assay type: cell-based
[29] = test system: UACC-257; experiment: Cytotoxicity against human UACC257 cells; assay type: cell-based; method in brief: as §1
[30] = test system: SF-295; experiment: Cytotoxicity against human SF295 cells; assay type: cell-based; method in brief: as §3
[31] = test system: DU-145; experiment: Antiproliferative activity against human DU145 cells by SRB assay; assay type: functional; method in brief: as §2
[32] = test system: UACC-62; experiment: Antiproliferative activity against human UACC62 cells by SRB assay; assay type: functional; method in brief: as §4
[33] = test system: OVCAR-3; experiment: Cytotoxicity against human OVCAR3 cells; assay type: cell-based; method in brief: as §3
[34] = test system: A549; experiment: Antiproliferative activity against human A549 cells by SRB assay; assay type: functional; method in brief: as §2
[35] = test system: CCRF-CEM; experiment: Cytotoxicity against human CCRF-CEM cells; assay type: cell-based
[36] = test system: RXF 393; experiment: Cytotoxicity against human RXF393 cells; assay type: cell-based; method in brief: as §3
[37] = test system: OVCAR-8; experiment: Antiproliferative activity against human OVCAR8 cells by SRB assay; assay type: functional; method in brief: as §2
[38] = test system: SF-268; experiment: Antiproliferative activity against human SF268 cells by SRB assay; assay type: functional; method in brief: as §2
[39] = test system: SR; experiment: Antiproliferative activity against human SR cells by SRB assay; assay type: functional; method in brief: as §4
[40] = test system: OVCAR-5; experiment: Cytotoxicity against human OVCAR5 cells; assay type: cell-based; method in brief: as §3
[41] = test system: RPMI-8226; experiment: Cytotoxicity against human RPMI8226 cells; assay type: cell-based; method in brief: as §3
[42] = test system: COLO 205; experiment: Antiproliferative activity against human COLO205 cells by SRB assay; assay type: functional; method in brief: as §2
[43] = test system: 786-0; experiment: Antiproliferative activity against human 786-0 cells by SRB assay; assay type: functional; method in brief: as §2
[44] = test system: NCI-H23; experiment: Cytotoxicity against human NCI-H23 cells; assay type: cell-based
[45] = test system: NCI-H226; experiment: Antiproliferative activity against human NCI-H226 cells by SRB assay; assay type: functional; method in brief: as §2
[46] = test system: SNB-75; experiment: Antiproliferative activity against human SNB75 cells by SRB assay; assay type: functional; method in brief: as §4
[47] = test system: OVCAR-5; experiment: Antiproliferative activity against human OVCAR5 cells by SRB assay; assay type: functional; method in brief: as §2
[48] = test system: COLO 205; experiment: Cytotoxicity against human COLO205 cells; assay type: cell-based; method in brief: as §3
[49] = test system: SK-MEL-2; experiment: Antiproliferative activity against human SK-MEL-2 cells by SRB assay; assay type: functional; method in brief: as §2
[50] = test system: IGROV-1; experiment: Antiproliferative activity against human IGROV1 cells by SRB assay; assay type: functional; method in brief: as §2
[51] = test system: HCT-116; experiment: Antiproliferative activity against human HCT116 cells by SRB assay; assay type: functional; method in brief: as §2
[52] = test system: CCRF-CEM; experiment: Antiproliferative activity against human CCRF-CEM cells by SRB assay; assay type: functional; method in brief: as §2
[53] = test system: MDA-MB-435; experiment: Cytotoxicity against human MDA-MB-435 cells; assay type: cell-based
[54] = test system: SN12C; experiment: Cytotoxicity against human SN12C cells; assay type: cell-based; method in brief: as §1
[55] = test system: OVCAR-4; experiment: Cytotoxicity against human OVCAR4 cells; assay type: cell-based
[56] = test system: T47D; experiment: Antiproliferative activity against human T47D cells by SRB assay; assay type: functional; method in brief: as §4
[57] = test system: KM12; experiment: Antiproliferative activity against human KM12 cells by SRB assay; assay type: functional; method in brief: as §2
[58] = test system: HT-29; experiment: Antiproliferative activity against human HT-29 cells by SRB assay; assay type: functional; method in brief: as §2
[59] = test system: U-251; experiment: Cytotoxicity against human U251 cells; assay type: cell-based; method in brief: as §1
[60] = test system: K562; experiment: Cytotoxicity against human K562 cells; assay type: cell-based
[61] = test system: SNB-19; experiment: Antiproliferative activity against human SNB19 cells by SRB assay; assay type: functional; method in brief: as §2
[62] = test system: MDA-MB-435; experiment: Antiproliferative activity against human MDA-MB-435 cells by SRB assay; assay type: functional; method in brief: as §2
[63] = test system: HOP-92; experiment: Antiproliferative activity against human HOP92 cells by SRB assay; assay type: functional; method in brief: as §2
[64] = test system: DU-145; experiment: Cytotoxicity against human DU145 cells; assay type: cell-based; method in brief: as §3

`CC(/C=C/c1ccccc1)n1cc(/C=C/C(=O)NO)nn1` (centres undefined) showed an LC50 [1] greater than 100 µM, an LC50 [2] of 66.7 µM and an LC50 [3] of 42.7 µM. It also gave a GI50 [4] of 1.25 µM, an LC50 [5] greater than 100 µM and an LC50 [6] greater than 100 µM. It also gave an LC50 [7] of 5.15 µM, a GI50 [8] of 0.401 µM and an LC50 [9] of 4.61 µM. It also gave a GI50 [10] of 0.777 µM, a GI50 [11] of 0.582 µM and a GI50 [12] of 0.692 µM. For the same molecule, the LC50 [13] was 33.9 µM, the LC50 [14] was greater than 100 µM and the LC50 [15] was greater than 100 µM. It also gave an LC50 [16] greater than 100 µM, a GI50 [17] of 0.612 µM and a GI50 [18] of 0.636 µM. It also gave an LC50 [19] of 3.62 µM, a GI50 [20] of 1.28 µM and a GI50 [21] of 1.41 µM. For the same molecule, the LC50 [22] was 37 µM, the GI50 [23] was 1.17 µM and the GI50 [24] was 0.89 µM. It also gave an LC50 [25] of 7.63 µM, a GI50 [26] of 0.934 µM and an LC50 [27] greater than 100 µM. For the same molecule, the LC50 [28] was 34.7 µM, the LC50 [29] was greater than 100 µM and the LC50 [30] was greater than 100 µM. The GI50 [31] was 0.803 µM, the GI50 [32] was 0.524 µM and the LC50 [33] was 7.33 µM. It also gave a GI50 [34] of 1.47 µM, an LC50 [35] greater than 100 µM and an LC50 [36] greater than 100 µM. It also gave a GI50 [37] of 0.232 µM, a GI50 [38] of 1.51 µM and a GI50 [39] of 0.385 µM. For the same molecule, the LC50 [40] was greater than 100 µM, the LC50 [41] was greater than 100 µM and the GI50 [42] was 0.469 µM. For the same molecule, the GI50 [43] was 1.64 µM, the LC50 [44] was 6.61 µM and the GI50 [45] was 2.35 µM. It also gave a GI50 [46] of 0.924 µM, a GI50 [47] of 0.488 µM and an LC50 [48] of 5.2 µM. For the same molecule, the GI50 [49] was 0.614 µM, the GI50 [50] was 0.564 µM and the GI50 [51] was 0.341 µM. For the same molecule, the GI50 [52] was 0.442 µM, the LC50 [53] was 30.8 µM and the LC50 [54] was greater than 100 µM. For the same molecule, the LC50 [55] was 18.3 µM, the GI50 [56] was 0.667 µM and the GI50 [57] was 1.29 µM. The GI50 [58] was 0.325 µM, the LC50 [59] was 4.5 µM and the LC50 [60] was greater than 100 µM. For the same molecule, the GI50 [61] was 1.87 µM, the GI50 [62] was 0.44 µM and the GI50 [63] was 0.677 µM. It also gave an LC50 [64] greater than 100 µM.
